Key:
Jurkat cells = test: WST-1 metabolic activity assay; type: cell-based; conditions: Homo sapiens, 72 h, read-out: metabolic activity
How it was run: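 Test compound came from a 10 mM DMSO stock. Cells were seeded at 5×10^4/well in triplicate with 5 or 10 μM final compound; controls got matched DMSO. After 72 h at 37°C, 5% CO2, WST-1 was added for a further 3 h. Absorbance was read at 450 nm (reference 620 nm), and metabolic activity given as % of DMSO control.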

CEM cells = test: Cell morphology, May Grünwald Giemsa staining; type: cell-based, human; conditions: 2.5 μM, 48 h
cleaved caspase 3 = test: Western blot, SEM cells; type: cell-based, human; conditions: 2.5 μM and 5.0 μM, 48 h
How it was run: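 SEM and RS4;11 cells were exposed to 2.5 or 5.0 μM test compound, or DMSO, for 48 h. Lysates of 1–5×10^6 cells were made in RIPA buffer with sonication. Cleaved caspase 3 was detected by western blot on PVDF with near-infrared imaging, using GAPDH as loading control.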

p-p38 = test: Western blot, SEM cells; type: cell-based, human; conditions: 2.5 μM or 5.0 μM, 48 h
How it was run: (§1)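 SEM or RS4;11 cells took DMSO, 2.5 or 5.0 μM test compound for 48 h. Cells (1–5×10^6) were lysed in RIPA buffer with sonication, run on SDS gels, blotted to PVDF and imaged by near-infrared fluorescence. Bands were normalised to GAPDH, and the phospho/total protein ratio was set relative to DMSO control (=1).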

pSTAT3 = test: Western blot, SEM cells; type: cell-based, human; conditions: 2.5 μM or 5.0 μM, 48 h
How it was run: as §1

pERK = test: Western blot, RS4; type: cell-based, human; conditions: RS4;11, 2.5 μM or 5.0 μM, 48 h
How it was run: as §1

Abl = Abl (Homo sapiens, UniProt P00519); test: Kinase activity screening; type: biochemical; conditions: FX-9 at 2.5 μM, ATP at Km (45 μM)
How it was run: (§2)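 Radiometric substrate-phosphorylation screen covering a panel of 58 human kinases run by a contract service. […] Activity is given as a percentage of mean activity in positive control samples (100%). Values <30% were scored strong hits, 30–70% partial hits and >70% no hit.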

ALK = ALK (Homo sapiens, UniProt Q9UM73); test: Kinase activity screening; type: biochemical; conditions: FX-9 at 2.5 μM, ATP at Km (200 μM)
How it was run: as §2

Aurora-A = Aurora-A (Homo sapiens, UniProt O14965); test: Kinase activity screening; type: biochemical; conditions: FX-9 at 2.5 μM, ATP at Km (15 μM)
How it was run: as §2

CDK1/cyclinB = CDK1/cyclinB (Homo sapiens, UniProt P06493); test: Kinase activity screening; type: biochemical; conditions: FX-9 at 2.5 μM, ATP at Km (45 μM)
How it was run: as §2

CDK7/cyclinH/MAT1 = CDK7/cyclinH/MAT1 (Homo sapiens, UniProt P50613); test: Kinase activity screening; type: biochemical; conditions: FX-9 at 2.5 μM, ATP at Km (90 μM)
How it was run: as §2

c-RAF = c-RAF (Homo sapiens, UniProt P04049); test: Kinase activity screening; type: biochemical; conditions: FX-9 at 2.5 μM, ATP at Km (120 μM)
How it was run: (§3)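 Radiometric kinase-panel screen of 58 human kinases, measuring substrate phosphorylation. […] Activity is given as % of the mean positive-control kinase activity (100%). Below 30% counts as a strong hit, 30–70% as a partial hit, and above 70% as no hit.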

eEF-2K = eEF-2K (Homo sapiens, UniProt O00418); test: Kinase activity screening; type: biochemical; conditions: FX-9 at 2.5 μM, ATP at Km (15 μM)
How it was run: as §3

EphB4 = EphB4 (Homo sapiens, UniProt P54760); test: Kinase activity screening; type: biochemical; conditions: FX-9 at 2.5 μM, ATP at Km (10 μM)
How it was run: as §2

GSK3β = GSK3β (Homo sapiens, UniProt P49841); test: Kinase activity screening; type: biochemical; conditions: FX-9 at 2.5 μM, ATP at Km (15 μM)
Chain of GSK3β (P49841 whole entry): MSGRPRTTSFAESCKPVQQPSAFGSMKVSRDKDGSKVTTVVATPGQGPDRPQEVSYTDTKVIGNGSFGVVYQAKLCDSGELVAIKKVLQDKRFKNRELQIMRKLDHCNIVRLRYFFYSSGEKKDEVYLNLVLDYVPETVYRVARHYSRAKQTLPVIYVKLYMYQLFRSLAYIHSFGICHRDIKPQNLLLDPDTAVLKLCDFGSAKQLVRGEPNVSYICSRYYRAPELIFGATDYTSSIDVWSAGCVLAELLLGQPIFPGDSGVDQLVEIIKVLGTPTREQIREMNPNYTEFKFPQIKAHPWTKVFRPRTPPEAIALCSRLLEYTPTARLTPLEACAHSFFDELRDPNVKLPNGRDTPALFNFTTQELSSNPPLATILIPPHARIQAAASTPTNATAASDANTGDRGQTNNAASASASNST
How it was run: as §2

IGF-1R = IGF-1R (Homo sapiens, UniProt P08069); test: Kinase activity screening; type: biochemical; conditions: FX-9 at 2.5 μM, ATP at Km (200 μM)
Chain of IGF-1R (P08069 31-1367): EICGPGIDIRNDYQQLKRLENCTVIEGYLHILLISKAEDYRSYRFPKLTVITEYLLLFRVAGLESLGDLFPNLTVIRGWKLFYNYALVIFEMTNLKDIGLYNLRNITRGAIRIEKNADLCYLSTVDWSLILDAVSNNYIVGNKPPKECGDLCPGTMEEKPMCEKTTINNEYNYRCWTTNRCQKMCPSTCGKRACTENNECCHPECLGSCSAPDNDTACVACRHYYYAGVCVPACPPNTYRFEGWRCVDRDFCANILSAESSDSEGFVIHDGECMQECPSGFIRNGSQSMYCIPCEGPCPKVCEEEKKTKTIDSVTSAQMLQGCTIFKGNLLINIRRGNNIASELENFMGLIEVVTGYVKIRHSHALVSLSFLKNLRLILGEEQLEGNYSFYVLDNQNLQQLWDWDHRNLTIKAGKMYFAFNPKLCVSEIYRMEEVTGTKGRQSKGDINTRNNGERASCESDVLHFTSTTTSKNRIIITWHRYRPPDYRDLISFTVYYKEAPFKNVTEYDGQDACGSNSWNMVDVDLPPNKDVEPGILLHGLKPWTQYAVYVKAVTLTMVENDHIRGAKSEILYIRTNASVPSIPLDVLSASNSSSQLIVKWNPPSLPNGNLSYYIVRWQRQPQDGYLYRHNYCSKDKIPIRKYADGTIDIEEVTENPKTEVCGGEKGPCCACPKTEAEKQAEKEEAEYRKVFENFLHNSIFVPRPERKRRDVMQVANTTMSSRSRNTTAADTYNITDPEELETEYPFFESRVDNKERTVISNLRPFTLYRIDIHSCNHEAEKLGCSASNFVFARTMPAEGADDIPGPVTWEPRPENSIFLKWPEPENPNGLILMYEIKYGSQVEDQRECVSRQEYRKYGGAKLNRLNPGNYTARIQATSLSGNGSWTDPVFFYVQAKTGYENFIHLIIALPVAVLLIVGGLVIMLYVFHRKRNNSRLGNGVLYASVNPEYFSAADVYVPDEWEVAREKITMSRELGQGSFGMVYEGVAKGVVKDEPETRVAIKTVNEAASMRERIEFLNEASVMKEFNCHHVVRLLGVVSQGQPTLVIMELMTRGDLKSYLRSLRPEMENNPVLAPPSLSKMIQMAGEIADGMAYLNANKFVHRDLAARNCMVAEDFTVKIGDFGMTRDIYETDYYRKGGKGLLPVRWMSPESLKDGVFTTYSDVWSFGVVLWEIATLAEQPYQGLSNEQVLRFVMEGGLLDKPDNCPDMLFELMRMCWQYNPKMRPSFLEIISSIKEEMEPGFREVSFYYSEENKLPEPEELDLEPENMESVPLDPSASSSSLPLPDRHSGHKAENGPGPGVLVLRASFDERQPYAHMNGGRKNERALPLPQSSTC
How it was run: as §2

MSK2 = MSK2 (Homo sapiens, UniProt O75676); test: Kinase activity screening; type: biochemical; conditions: FX-9 at 2.5 μM, ATP at Km (45 μM)
Chain of MSK2 (O75676 whole entry): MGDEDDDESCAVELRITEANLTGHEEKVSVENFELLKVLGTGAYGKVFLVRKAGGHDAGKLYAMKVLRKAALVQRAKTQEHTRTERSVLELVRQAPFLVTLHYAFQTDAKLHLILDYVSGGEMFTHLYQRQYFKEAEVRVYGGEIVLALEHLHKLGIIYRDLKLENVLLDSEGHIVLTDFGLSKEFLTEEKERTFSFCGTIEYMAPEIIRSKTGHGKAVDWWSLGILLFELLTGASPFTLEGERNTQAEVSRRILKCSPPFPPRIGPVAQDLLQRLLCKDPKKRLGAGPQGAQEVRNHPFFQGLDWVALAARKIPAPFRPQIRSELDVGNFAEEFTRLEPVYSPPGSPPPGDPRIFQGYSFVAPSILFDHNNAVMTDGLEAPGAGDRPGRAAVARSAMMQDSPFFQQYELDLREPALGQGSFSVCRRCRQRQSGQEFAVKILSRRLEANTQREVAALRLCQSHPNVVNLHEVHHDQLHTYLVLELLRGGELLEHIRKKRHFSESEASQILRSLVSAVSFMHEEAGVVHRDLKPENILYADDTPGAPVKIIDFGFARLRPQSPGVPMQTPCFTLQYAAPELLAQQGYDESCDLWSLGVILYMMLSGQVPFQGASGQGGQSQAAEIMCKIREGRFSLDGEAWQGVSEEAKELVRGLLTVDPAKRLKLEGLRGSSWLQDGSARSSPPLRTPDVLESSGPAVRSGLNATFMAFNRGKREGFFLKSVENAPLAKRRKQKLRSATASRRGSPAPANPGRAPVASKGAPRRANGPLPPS
How it was run: as §2

NEK2 = NEK2 (Homo sapiens, UniProt P51955); test: Kinase activity screening; type: biochemical; conditions: FX-9 at 2.5 μM, ATP at Km (120 μM)
Chain of NEK2 (P51955 whole entry): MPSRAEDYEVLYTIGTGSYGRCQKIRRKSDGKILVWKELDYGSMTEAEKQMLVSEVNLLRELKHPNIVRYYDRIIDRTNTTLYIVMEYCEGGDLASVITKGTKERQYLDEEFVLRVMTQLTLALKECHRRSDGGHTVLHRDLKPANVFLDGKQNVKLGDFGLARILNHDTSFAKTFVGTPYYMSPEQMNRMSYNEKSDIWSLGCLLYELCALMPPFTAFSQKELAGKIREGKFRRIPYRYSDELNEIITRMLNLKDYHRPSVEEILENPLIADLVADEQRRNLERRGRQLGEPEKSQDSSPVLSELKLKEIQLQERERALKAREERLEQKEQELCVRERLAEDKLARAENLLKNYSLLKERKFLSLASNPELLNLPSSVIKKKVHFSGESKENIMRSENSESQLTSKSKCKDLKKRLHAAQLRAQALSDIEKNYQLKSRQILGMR
How it was run: as §2

PDGFRβ = PDGFRβ (Homo sapiens, UniProt P09619); test: Kinase activity screening; type: biochemical; conditions: FX-9 at 2.5 μM, ATP at Km (200 μM)
How it was run: as §2

Pim-1 = Pim-1 (Homo sapiens, UniProt P11309); test: Kinase activity screening; type: biochemical; conditions: FX-9 at 2.5 μM, ATP at Km (90 μM)
How it was run: as §3

PKBα = PKBα (Homo sapiens, UniProt P31749); test: Kinase activity screening; type: biochemical; conditions: FX-9 at 2.5 μM, ATP at Km (155 μM)
How it was run: as §2

PKCθ = PKCθ (Homo sapiens, UniProt Q04759); test: Kinase activity screening; type: biochemical; conditions: FX-9 at 2.5 μM, ATP at Km (15 μM)
How it was run: as §3

ROCK-I = ROCK-I (Homo sapiens, UniProt Q13464); test: Kinase activity screening; type: biochemical; conditions: FX-9 at 2.5 μM, ATP at Km (70 μM)
Chain of ROCK-I (Q13464 whole entry): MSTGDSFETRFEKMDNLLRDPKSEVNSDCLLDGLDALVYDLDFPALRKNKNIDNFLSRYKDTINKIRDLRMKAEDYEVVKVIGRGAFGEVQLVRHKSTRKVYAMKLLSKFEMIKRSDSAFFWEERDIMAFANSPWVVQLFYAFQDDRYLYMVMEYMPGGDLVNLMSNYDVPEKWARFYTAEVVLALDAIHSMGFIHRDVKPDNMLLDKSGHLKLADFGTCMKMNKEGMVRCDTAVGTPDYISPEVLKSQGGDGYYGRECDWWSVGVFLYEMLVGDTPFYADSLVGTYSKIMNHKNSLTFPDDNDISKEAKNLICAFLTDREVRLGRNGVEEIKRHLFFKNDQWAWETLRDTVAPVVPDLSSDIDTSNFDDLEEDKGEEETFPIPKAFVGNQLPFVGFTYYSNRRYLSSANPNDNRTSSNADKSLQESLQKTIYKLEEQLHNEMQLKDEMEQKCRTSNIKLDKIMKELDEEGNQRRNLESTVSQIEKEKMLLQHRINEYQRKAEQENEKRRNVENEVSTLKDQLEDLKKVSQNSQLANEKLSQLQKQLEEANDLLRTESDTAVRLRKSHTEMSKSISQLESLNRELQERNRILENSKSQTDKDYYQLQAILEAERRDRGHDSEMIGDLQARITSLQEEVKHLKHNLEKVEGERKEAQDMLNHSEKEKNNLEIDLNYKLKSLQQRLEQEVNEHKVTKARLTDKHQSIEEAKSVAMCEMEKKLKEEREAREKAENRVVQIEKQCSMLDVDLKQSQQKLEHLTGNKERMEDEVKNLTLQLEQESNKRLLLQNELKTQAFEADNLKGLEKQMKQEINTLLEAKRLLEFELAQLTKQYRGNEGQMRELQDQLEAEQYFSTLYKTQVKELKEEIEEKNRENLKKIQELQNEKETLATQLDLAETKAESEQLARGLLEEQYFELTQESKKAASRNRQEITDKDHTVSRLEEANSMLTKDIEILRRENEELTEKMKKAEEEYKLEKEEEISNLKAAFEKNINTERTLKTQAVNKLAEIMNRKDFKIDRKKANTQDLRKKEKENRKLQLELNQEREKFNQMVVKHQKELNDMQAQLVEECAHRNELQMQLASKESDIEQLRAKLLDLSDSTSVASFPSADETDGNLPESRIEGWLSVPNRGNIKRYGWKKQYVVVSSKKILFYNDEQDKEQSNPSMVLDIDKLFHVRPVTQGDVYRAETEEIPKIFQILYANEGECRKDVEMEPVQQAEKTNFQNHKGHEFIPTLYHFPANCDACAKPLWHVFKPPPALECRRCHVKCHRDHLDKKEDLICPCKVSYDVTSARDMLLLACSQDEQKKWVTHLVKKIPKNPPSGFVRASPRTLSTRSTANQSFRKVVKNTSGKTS
How it was run: as §3

Rse = Rse (Homo sapiens, UniProt Q06418); test: Kinase activity screening; type: biochemical; conditions: FX-9 at 2.5 μM, ATP at Km (45 μM)
How it was run: as §3

Rsk1 = Rsk1 (Homo sapiens, UniProt Q15418); test: Kinase activity screening; type: biochemical; conditions: FX-9 at 2.5 μM, ATP at Km (45 μM)
Chain of Rsk1 (Q15418 whole entry): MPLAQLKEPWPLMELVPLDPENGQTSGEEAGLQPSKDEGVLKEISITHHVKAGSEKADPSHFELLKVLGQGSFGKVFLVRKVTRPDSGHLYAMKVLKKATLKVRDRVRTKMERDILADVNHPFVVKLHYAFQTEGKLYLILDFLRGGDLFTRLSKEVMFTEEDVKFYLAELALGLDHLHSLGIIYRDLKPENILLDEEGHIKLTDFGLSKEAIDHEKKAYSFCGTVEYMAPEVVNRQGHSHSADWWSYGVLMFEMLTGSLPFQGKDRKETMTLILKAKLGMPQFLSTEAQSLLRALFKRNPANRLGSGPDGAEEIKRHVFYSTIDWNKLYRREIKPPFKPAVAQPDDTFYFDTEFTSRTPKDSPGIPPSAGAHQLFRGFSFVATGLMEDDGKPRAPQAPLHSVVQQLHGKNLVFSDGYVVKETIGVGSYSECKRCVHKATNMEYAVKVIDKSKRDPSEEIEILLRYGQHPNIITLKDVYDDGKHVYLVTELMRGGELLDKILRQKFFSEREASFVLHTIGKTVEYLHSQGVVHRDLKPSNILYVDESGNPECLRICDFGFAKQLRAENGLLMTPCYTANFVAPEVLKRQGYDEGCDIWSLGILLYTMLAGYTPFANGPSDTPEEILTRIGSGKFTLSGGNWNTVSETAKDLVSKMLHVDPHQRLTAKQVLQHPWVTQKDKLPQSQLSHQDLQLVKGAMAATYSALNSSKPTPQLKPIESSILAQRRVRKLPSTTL
How it was run: as §3

SRPK1 = SRPK1 (Homo sapiens, UniProt Q96SB4); test: Kinase activity screening; type: biochemical; conditions: FX-9 at 2.5 μM, ATP at Km (10 μM)
How it was run: as §3

TAK1 = TAK1 (Homo sapiens, UniProt O43318); test: Kinase activity screening; type: biochemical; conditions: FX-9 at 2.5 μM, ATP at Km (45 μM)
How it was run: as §3

PI3 Kinase (p110b/p85a) = PI3 Kinase (p110b/p85a) (Homo sapiens, UniProt P42338); test: Kinase activity screening; type: biochemical; conditions: FX-9 at 2.5 μM, ATP at Km (200 μM)
How it was run: as §2

PI3 Kinase (p110a/p85a) = PI3 Kinase (p110a/p85a) (Homo sapiens, UniProt P42336); test: Kinase activity screening; type: biochemical; conditions: FX-9 at 2.5 μM, ATP at Km (200 μM)
How it was run: as §2

Structure (SMILES): Cc1ccc(-c2cc3ccccc3c(N)n2)cc1 [FX-9, 3-(p-Tolyl)isoquinolin-1-amine]
- viability at 5 µM (Jurkat cells): 10.4%
- viability at 10 µM (Jurkat cells): 13.6%
- cellular morphology (light microscopy) (CEM cells): Extensive cytoplasmic vacuolization, karyopyknosis, and karyolysis
- cleaved caspase 3 protein (western blot) (cleaved caspase 3): increased amount of cleaved caspase 3
- p-p38 level (western blot) (p-p38): reduced
- pSTAT3 level (western blot) (pSTAT3): reduced
- pERK level (western blot) (pERK): dose dependent increase
- Kinase activity (% control) (Abl): 96 % control
- Kinase activity (% control) (ALK): 112 % control
- Kinase activity (% control) (Aurora-A): 92 % control
- Kinase activity (% control) (CDK1/cyclinB): 97 % control
- Kinase activity (% control) (CDK7/cyclinH/MAT1): 91 % control
- Kinase activity (% control) (c-RAF): 92 % control
- Kinase activity (% control) (eEF-2K): 86 % control
- Kinase activity (% control) (EphB4): 83 % control
- Kinase activity (% control) (GSK3β): 88 % control
- Kinase activity (% control) (IGF-1R): 89 % control
- Kinase activity (% control) (MSK2): 89 % control
- Kinase activity (% control) (NEK2): 106 % control
- Kinase activity (% control) (PDGFRβ): 99 % control
- Kinase activity (% control) (Pim-1): 99 % control
- Kinase activity (% control) (PKBα): 98 % control
- Kinase activity (% control) (PKCθ): 96 % control
- Kinase activity (% control) (ROCK-I): 93 % control
- Kinase activity (% control) (Rse): 92 % control
- Kinase activity (% control) (Rsk1): 95 % control
- Kinase activity (% control) (SRPK1): 94 % control
- Kinase activity (% control) (TAK1): 87 % control
- Kinase activity (% control) (PI3 Kinase (p110b/p85a)): 97 % control
- Kinase activity (% control) (PI3 Kinase (p110a/p85a)): 101 % control

Source: paper PMC6720533 (Biomolecules & Therapeutics, 2019)
